Consider nine molecules from ChEMBL document CHEMBL4359929, “Piperidine and piperazine inhibitors of fatty acid amide hydrolase targeting excitotoxic pathology” (Bioorg Med Chem, 2019).

One series addresses T1, Monoglyceride lipase (Homo sapiens, UniProt Q99685).
T1 sequence (Q99685 whole entry): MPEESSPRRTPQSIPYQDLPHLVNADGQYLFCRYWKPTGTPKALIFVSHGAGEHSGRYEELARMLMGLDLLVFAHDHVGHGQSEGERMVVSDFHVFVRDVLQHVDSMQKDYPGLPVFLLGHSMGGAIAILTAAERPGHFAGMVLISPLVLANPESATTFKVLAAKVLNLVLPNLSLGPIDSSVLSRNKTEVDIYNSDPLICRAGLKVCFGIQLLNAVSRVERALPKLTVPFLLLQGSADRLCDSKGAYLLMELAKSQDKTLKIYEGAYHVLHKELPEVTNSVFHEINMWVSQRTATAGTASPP
The experiment in a line: Inhibition of human recombinant His-tagged MGL expressed in Escherichia coli BL21 DE3 cells using AHMMCE as substrate preincubated with enzyme for 15 mins followed by substrate addition and measured after every 15 mins for 3 hrs by fluorescence based assay. Put shortly:
(§1)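 Fluorescent enzyme assay in throughput format. Human recombinant FAAH or purified rat FAAH used arachidonoyl 7-amino-4-methylcoumarin amide as substrate; human recombinant MGL was run by a similar fluorometric procedure.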

Series [1] concerns the target T2, Fatty-acid amide hydrolase 1 (Homo sapiens) (UniProt O00519).
T2 sequence (whole entry): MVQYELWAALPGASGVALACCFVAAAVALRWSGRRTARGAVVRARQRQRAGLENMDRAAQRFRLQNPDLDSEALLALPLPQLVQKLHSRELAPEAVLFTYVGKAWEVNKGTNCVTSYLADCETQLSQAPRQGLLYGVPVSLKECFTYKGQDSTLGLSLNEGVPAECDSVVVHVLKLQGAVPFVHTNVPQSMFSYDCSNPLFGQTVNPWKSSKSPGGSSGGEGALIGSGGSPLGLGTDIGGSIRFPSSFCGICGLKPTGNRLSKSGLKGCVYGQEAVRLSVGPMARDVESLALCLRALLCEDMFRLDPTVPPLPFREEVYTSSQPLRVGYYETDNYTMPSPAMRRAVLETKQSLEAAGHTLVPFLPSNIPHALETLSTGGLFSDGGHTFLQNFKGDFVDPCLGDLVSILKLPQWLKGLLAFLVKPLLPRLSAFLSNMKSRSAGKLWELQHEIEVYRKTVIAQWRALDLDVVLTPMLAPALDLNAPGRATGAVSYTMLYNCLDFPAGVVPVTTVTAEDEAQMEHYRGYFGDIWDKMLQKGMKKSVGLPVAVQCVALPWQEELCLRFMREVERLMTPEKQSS
The experiment in a line: Inhibition of human recombinant MBP-tagged FAAH expressed in Escherichia coli cells at 1 uM using AAMCA as substrate incubated for 15 mins followed by substrate addition and measured after every 20 mins for 4 hrs by fluorescence based assay relative to control. In short, it runs like this:
(§2)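 Fluorescent FAAH assay with arachidonoyl 7-amino-4-methylcoumarin amide as substrate; compound tested at a single concentration of 1 µM; percent inhibition reported.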

The target of series [2] is T3, Fatty-acid amide hydrolase 1 (Rattus norvegicus) (UniProt P97612).
T3 sequence (whole entry): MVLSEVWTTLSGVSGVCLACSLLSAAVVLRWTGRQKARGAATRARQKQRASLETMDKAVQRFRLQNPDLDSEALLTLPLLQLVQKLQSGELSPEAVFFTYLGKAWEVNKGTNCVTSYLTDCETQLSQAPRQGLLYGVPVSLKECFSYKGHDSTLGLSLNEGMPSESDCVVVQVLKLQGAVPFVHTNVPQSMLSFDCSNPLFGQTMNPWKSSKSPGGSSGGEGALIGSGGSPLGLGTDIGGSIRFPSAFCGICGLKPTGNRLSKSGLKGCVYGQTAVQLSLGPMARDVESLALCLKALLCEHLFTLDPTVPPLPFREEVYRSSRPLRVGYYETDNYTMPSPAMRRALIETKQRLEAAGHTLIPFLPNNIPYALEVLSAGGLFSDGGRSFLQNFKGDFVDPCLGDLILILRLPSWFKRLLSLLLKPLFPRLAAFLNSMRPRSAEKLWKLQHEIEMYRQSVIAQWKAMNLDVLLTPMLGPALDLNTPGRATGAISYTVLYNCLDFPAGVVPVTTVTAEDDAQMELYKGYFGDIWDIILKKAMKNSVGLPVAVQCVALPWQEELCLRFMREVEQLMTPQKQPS
The experiment in a line: Inhibition of rat recombinant His/GST-tagged FAAH expressed in Escherichia coli cells at 1 uM using AAMCA as substrate incubated for 15 mins followed by substrate addition and measured after every 20 mins for 4 hrs by fluorescence based assay relative to control. In short, it runs like this:
as §2

The species entered for series [3] is Homo sapiens. The experiment in a line: Selectivity ratio of IC50 for human recombinant His-tagged MGL expressed in Escherichia coli BL21 DE3 cells to IC50 for human recombinant MBP-tagged FAAH expressed in Escherichia coli cells by fluorescence based assay.
Series [4] is filed under the species Homo sapiens. As to the kind of experiment: Selectivity ratio of IC50 for human full length ABHD6 expressed in Escherichia coli cells to IC50 for human recombinant MBP-tagged FAAH expressed in Escherichia coli cells by fluorescence based assay.
In series [5] the target is Cannabinoid receptor 1 (Rattus norvegicus) (UniProt P20272). The experiment in a line: Displacement of [3H]CP55940 from CB1 receptor in rat brain by competition-equilibrium binding analysis. Format: tissue-based. Put shortly:
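Rat brain membranes as CB1 source; competition-equilibrium binding against [3H]CP-55,940.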
Target sequence in this assay (P20272 whole entry): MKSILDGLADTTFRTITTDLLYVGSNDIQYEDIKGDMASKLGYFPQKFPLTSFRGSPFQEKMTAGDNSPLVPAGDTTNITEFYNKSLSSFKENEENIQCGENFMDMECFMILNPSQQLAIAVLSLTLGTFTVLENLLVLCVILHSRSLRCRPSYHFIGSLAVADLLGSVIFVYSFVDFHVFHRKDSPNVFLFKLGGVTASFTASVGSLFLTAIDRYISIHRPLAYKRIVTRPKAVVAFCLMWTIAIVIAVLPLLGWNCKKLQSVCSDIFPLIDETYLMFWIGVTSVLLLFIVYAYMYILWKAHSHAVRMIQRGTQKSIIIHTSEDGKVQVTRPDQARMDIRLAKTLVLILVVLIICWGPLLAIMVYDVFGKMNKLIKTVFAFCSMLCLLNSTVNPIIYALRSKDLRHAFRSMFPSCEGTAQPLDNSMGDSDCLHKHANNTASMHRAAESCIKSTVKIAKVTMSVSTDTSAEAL

Series [6] addresses Cannabinoid receptor 2 (Mus musculus) (UniProt P47936). As to the kind of experiment: Displacement of [3H]CP55940 from mouse CB2 receptor expressed in HEK293 cells by competition-equilibrium binding analysis. In kind it is cell-based. Put shortly:
(§3)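 HEK293 cell membranes expressing mouse or human CB2; competition-equilibrium binding against [3H]CP-55,940.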

The target in series [7] is Cannabinoid receptor 2 (Homo sapiens) (UniProt P34972). The experiment in a line: Displacement of [3H]CP55940 from human CB2 receptor expressed in HEK293 cells by competition-equilibrium binding analysis. In kind it is cell-based. Put shortly: as §3
Cannabinoid receptor 2 (Homo sapiens), sequence (P34972 whole entry): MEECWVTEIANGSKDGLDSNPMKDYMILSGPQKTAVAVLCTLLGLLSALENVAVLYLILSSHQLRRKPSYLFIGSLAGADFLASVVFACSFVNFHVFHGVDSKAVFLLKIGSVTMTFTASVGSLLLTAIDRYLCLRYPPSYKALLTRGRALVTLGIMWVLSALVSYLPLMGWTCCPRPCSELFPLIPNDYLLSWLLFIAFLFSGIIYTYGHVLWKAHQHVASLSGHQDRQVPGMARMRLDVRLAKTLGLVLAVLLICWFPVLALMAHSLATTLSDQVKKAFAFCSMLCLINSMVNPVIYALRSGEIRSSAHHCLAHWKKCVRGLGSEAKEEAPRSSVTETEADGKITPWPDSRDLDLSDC
Series [8] is described as follows: Selectivity ratio of IC50 for human recombinant His-tagged MGL expressed in Escherichia coli BL21 DE3 cells to IC50 for rat recombinant His/GST-tagged FAAH expressed in Escherichia coli cells by fluorescence based assay.
A short description of series [9]: Selectivity ratio of IC50 for human full length ABHD6 expressed in Escherichia coli cells to IC50 for rat recombinant His/GST-tagged FAAH expressed in Escherichia coli cells by fluorescence based assay.
Series [10] addresses Cannabinoid receptor 1 (Rattus norvegicus) (UniProt P20272). The experiment in a line: Displacement of [3H]CP55940 from CB1 receptor in rat brain by competition-equilibrium binding analysis.
Target sequence in this assay (P20272 whole entry, looked up): as the sequence (P20272 whole entry) above
Series [11] addresses T4, Fatty-acid amide hydrolase 1 (Homo sapiens, UniProt O00519).
T4 sequence (O00519 whole entry): T2 sequence (whole entry)
The experiment in a line: Inhibition of human recombinant MBP-tagged FAAH expressed in Escherichia coli cells using AAMCA as substrate incubated for 15 mins followed by substrate addition and measured after every 20 mins for 4 hrs by fluorescence based assay. Put shortly: as §1

In series [12] the target is T5, Fatty-acid amide hydrolase 1 (Rattus norvegicus, UniProt P97612).
T5 sequence (P97612 whole entry): T3 sequence (whole entry)
As to the kind of experiment: Inhibition of rat recombinant His/GST-tagged FAAH expressed in Escherichia coli cells using AAMCA as substrate incubated for 15 mins followed by substrate addition and measured after every 20 mins for 4 hrs by fluorescence based assay. In short, it runs like this: as §1

Series [13] in a line: Stability in human liver microsomes assessed as half life. In kind it is ADME, Microsome. In short, it runs like this: (§4)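 Stability assessed as half-life in human, rat and mouse plasma and gastric fluid, and in human, rat and mouse liver microsomal preparations.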
The nature of series [14]: Stability in rat liver microsomes assessed as half life. In kind it is ADME, Microsome. Put shortly:
as §4

A short description of series [15]: Stability in mouse liver microsomes assessed as half life. In kind it is ADME, Microsome. Put shortly: as §4
Series [16] can be described thus: Stability in human plasma assessed as half life. Format: ADME, cell-free. Put shortly: as §4
Series [17] can be described thus: Stability in rat plasma assessed as half life. In kind it is ADME, cell-free. Put shortly: as §4
The nature of series [18]: Stability in mouse plasma assessed as half life. Format: ADME, cell-free. Put shortly: as §4
The nature of series [19]: Stability in human gastric fluid assessed as half life. Format: ADME, tissue-based, Gastric juice. Put shortly: as §4
Series [20] can be described thus: Stability in rat gastric fluid assessed as half life. Format: ADME, tissue-based, Gastric juice. Put shortly:
as §4

Series [21] in a line: Stability in mouse gastric fluid assessed as half life. Format: ADME, tissue-based, Gastric juice. Put shortly:
as §4

The source made the active and inactive calls. The calls are words filed in the database; no cut-off is given here.

Cannabinoid receptor 2 (Mus musculus), sequence (P47936 whole entry): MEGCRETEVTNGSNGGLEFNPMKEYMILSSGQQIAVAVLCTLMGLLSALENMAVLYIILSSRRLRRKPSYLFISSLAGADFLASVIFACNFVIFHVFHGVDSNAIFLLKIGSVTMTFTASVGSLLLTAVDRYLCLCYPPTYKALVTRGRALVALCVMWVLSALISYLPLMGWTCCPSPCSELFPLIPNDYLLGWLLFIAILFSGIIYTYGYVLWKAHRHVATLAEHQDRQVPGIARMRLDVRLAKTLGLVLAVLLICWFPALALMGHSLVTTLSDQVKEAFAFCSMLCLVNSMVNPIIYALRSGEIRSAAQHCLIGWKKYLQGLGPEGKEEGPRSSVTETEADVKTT

In the case of `O=C(Oc1cccc(N2CCS(=O)(=O)CC2)c1)N1CCN(c2ccnnc2)CC1`, at Monoglyceride lipase, the half-inhibitory concentration (IC50) was > 1000 nM. The inhibition entry in series [1] and in series [2] was “inactive” throughout. In addition, the Ratio IC50 (in the series listed under Homo sapiens [3]; in the series listed under Homo sapiens [4]; in series [8]; in series [9]) was > 1000 in each case. The outcome in series [5], in [6], in series [7] and in [10] was inactive.

With `C[C@@H]1CN(C(=O)Oc2cccc(N3CCS(=O)(=O)CC3)c2)[C@@H](C)CN1c1ccc(F)cc1`, the inhibition in series [2] came out at 35%. Moreover, the result in series [5], in series [6], in series [7] and in [10] was inactive.

Turning to `C[C@H]1CN(c2ccccc2)CCN1C(=O)Oc1cccc(N2CCS(=O)(=O)CC2)c1`, the inhibition result in [1] and in [2] was “inactive” throughout. For the same molecule, the outcome in series [5], in [6], in series [7] and in series [10] was inactive.

Regarding `COc1ccc(N2CCN(C(=O)Oc3cccc(N4CCS(=O)(=O)CC4)c3)[C@H](C)C2)cc1`, the values for the half-maximal inhibitory concentration (IC50) (in [11]; in series [12]; on Monoglyceride lipase) were 11.1 nM, 7.4 nM and > 1000 nM, respectively. The half-life is 15 to 25 min in series [13]; 15 to 25 min in [14]; 15 to 25 min in series [15]; > 60 min in series [16]; > 60 min in series [17]; > 60 min in series [18]. In addition, the half-life in [19], in series [20] and in series [21] was > 60 min each time. The Ratio IC50 (in the series filed under Homo sapiens [3]; in the series filed under Homo sapiens [4]; in series [8]; in series [9]) was > 1000 throughout. For the same molecule, the result in series [5], in [6], in series [7] and in series [10] was inactive.

In the case of `O=C(Oc1cccc(N2CCS(=O)(=O)CC2)c1)N1CCN(c2ccc(F)cc2)CC12CC2`, the inhibition in [2] came to 54%. Moreover, the outcome in [5], in series [6], in [7] and in series [10] was inactive.

On to `O=C(Oc1cccc(N2CCS(=O)(=O)CC2)c1)N1CCC(c2ccc(OC(F)(F)F)cc2)CC1`, for which the values for the IC50 (in series [11]; in series [12]; at Monoglyceride lipase) were 3.7 nM, 4 nM and > 1000 nM, respectively. Further, the half-life in series [13] was 15 to 25 min; in [14] it was 15 to 25 min; in series [15] it was 15 to 25 min; in [16], > 60 min; in series [17], > 60 min; in series [18], > 60 min. Moreover, the half-life in series [19], in series [20] and in [21] was > 60 min in each case. Further, the Ratio IC50 (in the series listed under Homo sapiens [3]; in the series filed under Homo sapiens [4]; in series [8]; in series [9]) was > 1000 each time. Further, the outcome in series [5], in series [6], in series [7] and in [10] was inactive.

With `O=C(Oc1cccc(N2CCS(=O)(=O)CC2)c1)N1C[C@@H]2C[C@H]1CN2c1ccc(F)cc1`, the IC50 was 341 nM in [12] and > 1000 nM at Monoglyceride lipase. Besides, the inhibition in series [1] turned out to be 67%. Besides, the Ratio IC50 (in the series listed under Homo sapiens [3]; in the series filed under Homo sapiens [4]; in series [8]; in series [9]) was > 1000 in each case. Further, the outcome in series [5], in series [6], in series [7] and in series [10] was inactive.

For `COc1ccc(N2CCN(C(=O)Oc3cccc(N4CCOCC4)c3)[C@H](C)C2)cc1`, the 50% inhibitory concentration (IC50) in [11] is 4.1 nM; in series [12] it was 5.2 nM; on Monoglyceride lipase, > 1000 nM. The half-life was 15 to 25 min in series [13]; 15 to 25 min in series [14]; 15 to 25 min in series [15]; > 60 min in series [16]; > 60 min in series [17]; > 60 min in series [18]. In addition, the half-life in series [19], in series [20] and in series [21] was > 60 min throughout. Also, the Ratio IC50 (in the series filed under Homo sapiens [3]; in the series filed under Homo sapiens [4]; in [8]; in series [9]) was > 1000 in each case. Further, the result in series [5], in series [6], in series [7] and in series [10] was inactive.

As for `COc1ccc(N2CCN(C(=O)Oc3cccc(N4CCS(=O)(=O)CC4)c3)[C@@H](C(C)C)C2)cc1`, the inhibition entry in series [1] and in series [2] was “inactive” each time. Besides, the result in [5], in series [6], in series [7] and in series [10] was inactive.
